High-throughput results (PubChem BioAssay)
HSF1 activator – increases HSF-1 driven luciferase reporter signal; AID 504408; activation, % at 9 µM; actives 1.7% (n = 300,000); NIH3T3-HGL HSF-1 luciferase reporter, MG132, 8 h; 100% = twice DMSO control signal;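 active = mean replicate activation of at least 50% with a set share of replicates each reaching 50%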
Hep lipid drop – modulators of hepatic lipid droplet formation | AML12 mouse hepatocytes, oleate lipid droplets, BODIPY imaging | inhibition, % at 6.5 µM | actives 0.4% (n = 240,000);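 active = lipid droplet intensity inhibited by at least 50%, with more than 500 cells counted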
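Assay system: AML12 hepatocytes (mouse); Probe or stimulus: oleic acid at 100 µM to induce lipid droplet formation; Dosing: compound at 6.5 µM only; Schedule: compound with oleate, overnight; Detection: fluorescence imaging, 20x objective, two fields per well; Measure: % inhibition of lipid droplet signal.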
PHOSPHO1 inh – inhibitors of human PHOSPHO1 phosphatase. Q8TCT1. actives 1.1% (n = 290,000). recombinant PHOSPHO1, absorbance phosphatase assay. inhibition, % at 13.3 µM; in the data active = inhibition above about 60%
Target sequence (Q8TCT1 whole entry, looked up): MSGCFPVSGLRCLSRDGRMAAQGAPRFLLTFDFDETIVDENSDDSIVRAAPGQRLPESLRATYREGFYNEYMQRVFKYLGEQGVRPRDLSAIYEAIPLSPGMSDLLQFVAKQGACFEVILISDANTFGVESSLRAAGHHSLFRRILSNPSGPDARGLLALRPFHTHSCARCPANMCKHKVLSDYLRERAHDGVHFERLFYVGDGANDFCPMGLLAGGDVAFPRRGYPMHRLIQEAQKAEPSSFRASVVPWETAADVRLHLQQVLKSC
CHT inh – human CHT choline transport inhibition; Q9GZV3; CHT-expressing cells, membrane potential dye, choline response; hits give low values; actives 0.86% (n = 310,000); B-score at 10 µM; AID 488975;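 active = B-score over 3 SD under the library average, and starting fluorescence ratio not unusually high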;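 note: choline stimulus applied at its EC90 after an EC20 pre-addition; B-score computed on integrated fluorescence ratio after choline addition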
CHT PAM – human CHT allosteric activation; Q9GZV3; CHT-expressing cells, membrane potential dye, choline EC20; hits give high values; LV-AA mutant CHT in HEK293 cells; B-score at 10 µM; actives 0.49% (n = 310,000); AID 488977;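 active = initial fluorescence not abnormally high and integrated response B-score, plate-corrected, over 3 SD above library mean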
HSF1 inh – HSF1 inhibition; NIH3T3-HGL HSE-luciferase, MG132-induced, luminescence 8 h; hits give low values; actives 0.77% (n = 300,000); activity change, negative = inhibition, % at 7.5 µM (by protocol);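 active = more than half of replicate wells show activity change below -50%, luminescence cut by over half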;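 note: luciferase reports HSF-1 transcriptional activity via heat shock element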
Large screens that a line does not name were inactive. Sampled rows, rich in hits. Any-hit rate of the full collection: about 4.9%.

O=C(Nc1ccc2[nH]ccc2c1)c1cccs1	HSF1 activator 57.7
Cc1ccc(C(=O)NC(=C(Cl)Cl)S(=O)(=O)c2ccc(C)cc2)cc1	none
O=C(c1ccc(Cl)cc1)N1CCc2ccccc21	none
O=C(/C=C/c1cn(CC(O)CN2CCCCC2)c2ccccc12)c1ccccc1 (stereo not given)	none (no result: CHT inh, CHT PAM)
Clc1ccc(-c2cn3c(n2)SCC3)cc1	HSF1 activator 58
COc1cc(/C=N/NC(=Nc2ccc(C)cc2)c2nc3ccccc3s2)ccc1O	HSF1 inh -73.1
CCCCOc1ccc(S(=O)(=O)N2CCCCCC2)cc1	HSF1 activator 66
CC1=C(C#N)c2nc(N)c(C#N)c(C)c2/C1=C\c1ccc(OCC(=O)O)c(Cl)c1	PHOSPHO1 inh 71, HSF1 inh inconclusive (no result: Hep lipid drop)
COc1ccc(/C=C/C(=O)c2ccc(O)cc2)cc1CN1CCOCC1	none
O=C1/C(=C/c2ccncc2)SC(=S)N1Cc1ccccc1	none
CCC1(c2ccccc2)NC(=O)N(CC(=O)NCc2ccccc2OC)C1=O (stereo not given)	HSF1 activator 107
c1ccc(CSc2ncnc3c2oc2ccccc23)cc1	none (no result: Hep lipid drop, PHOSPHO1 inh)
C=C1CCC[C@]2(C)C[C@H]3OC(=O)C(CNCC(C)C)[C@H]3CC12 (stereo not given in full)	HSF1 activator 68 (no result: Hep lipid drop, PHOSPHO1 inh)
O=C(CSc1nnnn1C1CCCC1)Nc1ccccc1F	none
COc1ccccc1OCCSc1nc(N)cc(N)n1	none
Cc1ccc(Cn2c(C(C)Nc3nc(-c4ccc(F)cc4)cs3)nc3cc(C(F)(F)F)ccc32)cc1 (stereo not given)	none (no result: Hep lipid drop, PHOSPHO1 inh)
Cc1ccc(-c2ccc(/C=N/N3C(=O)C4C5C=CC(C6CC56)C4C3=O)o2)c([N+](=O)[O-])c1 (stereo not given)	PHOSPHO1 inh 69 (no result: Hep lipid drop)
O=C(Oc1nsnc1N1CCOCC1)N(c1ccccc1)c1ccccc1	none (no result: Hep lipid drop)
Cc1ccc(O)c(-c2cc(-c3ccccc3C)[nH]n2)c1	HSF1 activator 162 (no result: CHT inh, CHT PAM)
Brc1ccc(-n2cnc(-c3ccccc3)c2)cc1	HSF1 activator 77.5
COc1ccc(C(=O)CCC(=O)Nc2cccnc2)cc1	none
Cc1ccc(N=Nc2ccc(O)c3ncccc23)cc1	HSF1 activator 123
C[n+]1c2n(c3ccccc31)N=C(c1ccc(Br)cc1)CS2	none
CCOc1ccc(-c2nc3ccccc3c(=O)o2)cc1	HSF1 activator 55
Cc1nc([N+](=O)[O-])cn1-c1ccc(N)cc1	none
CC(C)(C)[C@H]1C=C(C(=O)Nc2ccccc2)O[C@@H](OCCCCO)C1	HSF1 inh -61 (no result: Hep lipid drop, PHOSPHO1 inh)
CC(=O)N1CCc2cc(S(=O)(=O)N3CCCCC3C)ccc21 (stereo not given)	none
COc1cc(C)c(Cl)cc1S(=O)(=O)NCCCN1CCOCC1	none
N#Cc1c(NC(=O)CSc2nnc(-c3ccco3)n2-c2ccccc2)sc2c1CCC2	none
c1ccc(COc2ccc(-c3sc(Nc4ccccc4)n[n+]3-c3ccccc3)cc2)cc1	CHT PAM 7.99
Cc1cc(/C=N/NC(=O)c2cccs2)c(C)n1-c1ccccc1	HSF1 inh -69
Cc1ccccc1-n1c(C)nc2ccccc21	HSF1 inh -53
Cc1ccc(C2CC2c2n[nH]c(=S)n2-c2ccc(C)cc2)cc1 (stereo not given)	PHOSPHO1 inh 90
c1ccc(-c2nc(CSc3n[nH]c(-c4cccs4)n3)cs2)cc1	HSF1 activator 60 (no result: Hep lipid drop)
Cc1ccc(NC(=O)CN2CC(C)SC2=NC2CCCCC2)cc1 (stereo not given)	PHOSPHO1 inh 74 (no result: HSF1 activator, HSF1 inh)
C=CCN1C(=O)C(Cc2ccc(OCC)cc2)S/C1=N\N=C\c1cccs1 (stereo not given)	HSF1 activator 56
Cc1cccc(Nc2nc(N)c([N+](=O)[O-])c(NCc3ccccc3)n2)c1	none
COC(=O)CCN1CCc2cc(N=Nc3ccc([N+](=O)[O-])cc3)ccc21	HSF1 inh -63
CCCOC(=O)c1ccc(Oc2cn[nH]c2-c2ccc(O)cc2O)cc1	HSF1 activator 52
CCOc1cc(C2NN=C(c3ccccc3)S2)ccc1OCc1ccccc1Cl (stereo not given)	HSF1 activator 53 (no result: Hep lipid drop)
COc1ccc(-c2nc3c(-c4ccccc4)cnn3cc2C)cc1F	none
O=C(c1cccc([N+](=O)[O-])c1)N1CCN(c2cccc(Cl)c2)CC1	none
COc1ccc(-c2cc(C(=O)N3CCCC3)no2)cc1	none
CCN(CC)S(=O)(=O)c1ccc(N2CCc3ccccc3C2)nc1	HSF1 activator 73
